RORa activator = activators of orphan receptor RORA, primary screen, cell-based, luminescence | Nuclear receptor ROR-alpha (Homo sapiens), P35398 | CHO-K1 Gal4-RORA LBD luciferase reporter; percent increase over mock-subtracted basal signal | activation, % at 10 µM | hit rate 1.5% among 65,000 | AID 560, 2006;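 active = activation above the mean of all tested compounds plus 3 SD, cut at about 49% in these data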
D1 allo mod = D1 CRE-luciferase signal change, two-sided – cell-based, HEK293 D1, dopamine EC30, D1 allosteric modulator project, primary screen; dopamine EC30 potentiation; actives deviate in either direction; B-score at 10 µM; hit rate 5.9% among 58,000; AID 641, 2007;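 active = luminescence count or its row- and column-corrected plate score outside the 99.7% band of the plate's sample wells, on either side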
HePTP inh = inhibitors of human HePTP phosphatase, primary screen, biochemical, absorbance, leukemia target; recombinant HePTP phosphatase activity, OD absorbance; AID 521, 2006; hit rate 0.64% among 110,000; inhibition, % at 20 µM; in the data active = inhibition above about 50%
Target sequence (P35236 whole entry, looked up): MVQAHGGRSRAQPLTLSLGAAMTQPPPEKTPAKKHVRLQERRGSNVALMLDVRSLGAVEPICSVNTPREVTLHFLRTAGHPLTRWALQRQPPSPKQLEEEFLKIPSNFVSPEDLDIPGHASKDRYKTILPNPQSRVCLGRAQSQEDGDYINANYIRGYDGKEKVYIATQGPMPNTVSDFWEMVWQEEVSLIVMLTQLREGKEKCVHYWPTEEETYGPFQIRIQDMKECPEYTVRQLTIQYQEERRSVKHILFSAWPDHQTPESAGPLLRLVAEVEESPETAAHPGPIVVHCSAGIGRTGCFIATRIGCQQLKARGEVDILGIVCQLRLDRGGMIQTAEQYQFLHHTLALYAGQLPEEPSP
M1 antag = antagonists of rat M1 muscarinic receptor; Muscarinic acetylcholine receptor M1 (Rattus norvegicus), P08482; CHO-M1 cells, Fluo-4 calcium, ACh EC80 antagonist mode; active compounds read low; B-score at 10 µM; hit rate 3.4% among 64,000; AID 628, 2007;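 active = calcium fluorescence response, raw or row-and-column corrected B-score, differing from the plate sample mean either way at a set confidence level, mostly lower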
M1 ag = M1 muscarinic receptor agonists, primary screen, CHO-M1 cells, Fluo-4 calcium, agonist mode; Muscarinic acetylcholine receptor M1; Fluo-4 calcium fluorescence; active compounds read high; B-score at 10 µM; hit rate 3% among 64,000;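 active = fluorescence rise, raw or as B-score row- and column-corrected plate score, outside the 99.7% band of its plate's samples, either direction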
SF1 activator = activators of human SF-1, primary screen, cell-based, CHO-K1, Gal4-SF-1 LBD, luciferase luminescence | AID 522, 2006 | hit rate 1.9% among 65,000 | Steroidogenic factor 1 (Homo sapiens), Q13285 | CHO-K1 Gal4-SF-1 LBD luciferase reporter; % increase over DMSO SF-1-specific signal | activation, % at 10 µM;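 active = activation above the mean activation of all tested compounds plus 3 SD, cut at about 50% in these data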
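Material: CHO-K1 cells with Gal4–hSF-1 LBD chimera plus Gal4-driven luciferase / Input: 4,000 CHO-K1 cells per well / Incubation: compound exposure 20 h at 37 °C / Signal: luminescence read 15 min after SteadyLite luciferase reagent, after room-temperature equilibration / Read-out: percent activation versus DMSO / Benchmarks: DMSO negative control and −SF1 background wells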
D1 mod confirm = D1 receptor positive allosteric modulators, retest, confirmation, cell-based, HEK293 D1, CRE-luciferase, duplicate; shares compounds with D1 allo mod; dopamine EC30 potentiation; active compounds read high; luminescence at 10 µM; hit rate 88% among 2,200;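 active = luminescence in either of two replicates above the same-plate mean plus 3 SD of the low-dose dopamine control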
D1 no dopamine = D1 receptor agonism without dopamine, confirmation, mechanism study for D1 allosteric modulator project, cell-based, HEK293 D1, CRE-luciferase, secondary assay 1. shares compounds with D1 allo mod. luminescence, no dopamine; active compounds read high. luminescence at 10 µM. hit rate 0.8% among 1,900; in the data active = luminescence above about 3900
Isoprot counter = alters isoproterenol CRE-luciferase response in HEK293 cells | shares compounds with D1 allo mod | HEK293 D1 CRE-luciferase, isoproterenol EC30 counter-screen | calls only at 10 µM | hit rate 63% among 2,200;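 active = luminescence in either replicate above plate mean of wells with a partly effective reference agonist dose plus 3 SD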;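 note: isoproterenol raises cAMP through native beta-adrenoceptor Gs so signal bypasses D1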
A number is an active result; – = inactive; · = no result shown; + = active, no number. Compounds with a hit are over-represented: about 8.2% of the library has one in this group of screens.

SMILES	RORa activator	D1 allo mod	HePTP inh	M1 antag	M1 ag	SF1 activator	D1 mod confirm	D1 no dopamine	Isoprot counter
COc1ccc(C(=O)NC2=C(C#N)CCC2)cc1OC	–	13	–	–	–	–	12668	·	+
CC(C)c1cc(N2CCN(C(=O)c3ccco3)CC2)n2c(nc3ccccc32)c1C#N	–	5.95	–	–	–	–	8868	·	+
CSc1ncc(Cl)c(C(=O)NCc2ccc3c(c2)OCO3)n1	–	12	–	–	–	–	16252	–	+
CCCCn1nnnc1SCC(=O)Nc1ccc2c(c1)OCCO2	–	–	–	–	–	–	·	·	·
O=C(Nc1ccc2c(c1)C(=O)N(c1ccccc1)C2=O)c1ccco1	·	·	–	·	·	·	·	·	·
CCCCP(=O)(CCCC)CCP(=O)(c1ccccc1)c1ccccc1	·	·	–	·	·	·	·	·	·
CCOC(=O)c1ccccc1NC(=O)c1ccc(Cl)cc1	·	·	–	·	·	·	·	·	·
CC1Cc2ccccc2N1C(=O)CSc1nc2cc3c(cc2cc1C#N)OCO3 (stereo not drawn)	–	5.09	–	–	–	–	13756	–	+
COc1cccc(NC(=O)c2ccccc2NS(C)(=O)=O)c1	–	·	–	–	–	–	·	·	·
Brc1ccc2oc3c(N4CCOCC4)ncnc3c2c1	–	5.1	–	–	–	–	8996	–	+
O=C(CN1CCN(c2ccccn2)CC1)NC(=O)NC1CCCCC1	–	–	–	–	–	–	·	·	·
O=C(c1cccnc1Nc1ccc2c(c1)CCC2)N1CCOCC1	–	–	–	–	–	–	·	·	·
CCOc1ccc(C2C(C#N)=C(N)SC(N)=C2C#N)cc1OC	–	6.06	–	–	64	–	10912	–	–
O=C(N/N=C\c1cc(Br)cc(I)c1O)c1ccc([N+](=O)[O-])cc1	·	·	–	·	·	·	·	·	·
Cc1cccc(-c2cc3nc4c(c(N5CCOCC5)n3n2)CCCC4)c1	–	–	–	–	–	–	·	·	·
Cc1nnc2n(Cc3ccccc3)c(=O)c3c4c(sc3n12)CN(Cc1ccccc1)CC4	–	–	–	–	–	–	·	·	·
COc1ccc(-c2cn3c(C)c(C(=O)Nc4cccc(NC(C)=O)c4)sc3n2)cc1	–	–	–	–	–	–	·	·	·
CN1CCN(C(=O)c2cccc3ccccc23)CC1	·	·	–	·	·	·	·	·	·
COC(=O)c1cn(-c2ccccc2)nc1C(=O)OC	–	18.3	–	–	–	–	20700	–	+
Cn1c(=O)c2c(nc(SCCCC#N)n2Cc2c(F)cccc2Cl)n(C)c1=O	–	5.8	–	–	–	–	7192	–	+
COc1cccc(-c2nn(C)c3sc(C(=O)N4CCN(c5ccccn5)CC4)cc23)c1	–	–	–	–	–	–	·	·	·
COc1ccc(-c2cnc(N)nc2-c2ccc(OC)cc2O)cc1	–	14	–	–	–	–	16148	·	+
N#Cc1cccc(-c2nnc(SCc3ccccc3C#N)o2)c1	–	2.74	–	·	·	–	–	–	+
CCCNC(=O)CSc1nnc(-c2ccco2)n1C	–	–	–	–	–	–	·	·	·
Cc1cc(-c2nc3ccccc3o2)c2ccccc2n1	–	15	–	–	–	–	14660	·	+
SMILES	RORa activator	D1 allo mod	HePTP inh	M1 antag	M1 ag	SF1 activator	D1 mod confirm	D1 no dopamine	Isoprot counter
COc1ccc(-c2csc(NCc3ccco3)n2)cc1	–	·	–	–	–	–	·	·	·
CCOc1ccc2nc(NC(=O)CSc3nnnn3C3CCCCC3)sc2c1	–	–	–	–	–	–	·	·	·
CCn1c(Cc2ccccc2)nnc1SCC(=O)Nc1nc2ccccc2s1	–	–	–	–	–	–	·	·	·
CCOC(=O)N1CCN(C(=O)CCCn2c(=S)[nH]c3ccccc3c2=O)CC1	–	3.13	–	–	–	–	8792	–	–
Cc1cc(C)nc(-n2nc(C)cc2NC(=O)CN2CCC(C)CC2)n1	–	5.3	–	–	–	–	16268	–	+
N#CCCn1c(Cl)nc2ccccc21	–	–	–	–	–	–	·	·	·
Cc1cc(C(=O)NCCN2CCCCC2C)n(-c2ccccc2)n1 (stereo not drawn)	–	–	–	–	–	–	·	·	·
CC12CC(c3ccccc3O1)C(C(=O)N1CCOCC1)C(=O)N2 (stereo not drawn)	–	3.3	–	–	–	–	–	–	–
CCOc1ccc(Cc2nnc(N)s2)cc1OCC	–	11	–	–	–	–	18204	–	+
COc1ccc(OC)c(C2CC(=O)c3c([nH]c(C(=O)OC(C)C)c3C)C2)c1 (stereo not drawn)	–	2.77	–	–	–	–	9020	–	+
CCCN(CCC)Cc1cc2ccccc2c2c1COC2	·	·	–	·	·	·	·	·	·
Cn1c(=O)n(C)c2cc(S(=O)(=O)NCc3ccco3)ccc21	–	2.4	–	–	–	–	–	–	–
CC(C)CNc1oc(-c2ccc(F)cc2)nc1C#N	–	13	–	–	–	–	14732	–	+
Cc1cc2ccccc2c(=O)n1CC(=O)NCC(=O)N1CCN(c2ccccc2F)CC1	–	3.4	–	–	–	–	–	–	–
CCC(=O)Nc1nc2c(OC)ccc(OC)c2s1	–	2.9	–	–	–	–	8516	–	–
CCOC(=O)c1nn(-c2ccccc2)c(C#N)c1NC(=O)c1nn(CC)cc1Br	–	4.3	–	–	–	–	8684	·	+
Cc1ccc2nc(N3CCC(C(=O)O)CC3)nc(-c3ccccc3)c2c1	–	6.51	–	–	–	–	10876	–	+
O=C(CCS(=O)(=O)c1ccc(Br)s1)NCc1cccs1	–	–	–	–	–	–	·	·	·
Cn1c(=O)c2c(nc(Oc3cccc(/C=N/NC(N)=S)c3)n2C)n(C)c1=O	·	·	–	·	·	·	·	·	·
C=CCSc1nc(N)c(C#N)c(-c2ccc(C)cc2)c1C#N	–	3.1	–	–	–	–	–	–	–
CCCCn1c(NC(C)CC)nc2c1c(=O)[nH]c(=O)n2C (stereo not drawn)	–	11	–	–	–	–	21532	–	+
